# Shown are actives, neighbours in structure and some others; about 2.5% of the full set was active somewhere.
# mABHD4 FP – inhibitors of mouse ABHD4; purified mABHD4, FP-Rh probe fluorescence polarization; inhibition, % at 8.92 µM; actives 0.54% (n = 370,000); Q8VD66;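 active means inhibition exceeding the mean over every tested compound plus 3 SD, cut at about 30% in these data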;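 further: 0% = plate median of compound wells and 100% = S159A mutant with DMSO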
# Target sequence (Q8VD66 whole entry, looked up): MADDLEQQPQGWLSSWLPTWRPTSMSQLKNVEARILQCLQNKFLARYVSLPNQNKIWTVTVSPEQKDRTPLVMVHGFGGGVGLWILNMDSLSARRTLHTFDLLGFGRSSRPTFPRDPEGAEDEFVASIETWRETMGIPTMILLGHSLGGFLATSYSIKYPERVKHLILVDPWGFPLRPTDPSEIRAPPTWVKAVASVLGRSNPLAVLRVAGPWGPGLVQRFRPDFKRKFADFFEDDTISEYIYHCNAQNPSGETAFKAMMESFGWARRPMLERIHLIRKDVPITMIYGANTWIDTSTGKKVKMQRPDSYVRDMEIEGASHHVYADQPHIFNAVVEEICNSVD
#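 System: mouse ABHD4 enzyme, wild type / Medium: HEPES pH 7.0, NaCl, Pluronic buffer / Reagent: FP-Rh activity-based fluorescent probe / Control set: S159A mutant high control, sample median low control / Detection: fluorescence polarization with parallel and perpendicular emission, 525/598 nm / Schedule: 45 min + 60 min at 25 °C / Compound dosing: 8.92 µM, single dose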
# SIAE inh – human SIAE inhibition, primary screen; Q9HAT2; SIAE FP-Rh probe binding, fluorescence polarization; inhibition, % at 9.66 µM; actives 0.69% (n = 370,000);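 active means inhibition above a cutoff: mean of compounds within the control limits plus 3 SD of those, cut at about 17% in these data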;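 further: 0% = plate median of compound wells and 100% = probe without SIAE protein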
# TCR CD3 inh – blocks the human TCR-CD3 interaction | actives 0.37% (n = 360,000) | TAMRA-labeled TCR probe fluorescence, biochemical | inhibition, % at 9.4 µM; in the data active means inhibition above about 19%;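 further: recombinant mutant TCR 2C K166C tagged with TAMRA read by polarization; 0% = receptor in buffer alone and 100% = receptor with positive control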
# PRMT1 inh – blocks human protein arginine methyltransferase 1; actives 1.3% (n = 370,000); Q99873; recombinant PRMT1, activity-based probe fluorescence polarization; inhibition, % at 2.79 µM;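 active means inhibition above about 21% made by adding two undisclosed values, limit read from the data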
# HTRA1 inhibitor – inhibitors of human serine peptidase HTRA1; actives 0.5% (n = 340,000); recombinant HTRA1, FP-rhodamine activity-based probe, fluorescence polarization; inhibition, % at 5.96 µM; Q92743; in the data active means inhibition above about 36%;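 further: 0% = enzyme with DMSO and 100% = wells lacking enzyme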
# PRMT1 inh conf – confirmation of human PRMT1 inhibitors | shares compounds with PRMT1 inh | recombinant His-PRMT1, activity-based probe fluorescence polarization | inhibition, % at 2.79 µM | actives 42% (n = 3,300) | AID 687036;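 active means mean inhibition across replicates above the hit cutoff derived for the earlier primary screen, cut at about 22% in these data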
# * = called active by the depositor; nt = no result given.
SMILES,mABHD4 FP,SIAE inh,TCR CD3 inh,PRMT1 inh,HTRA1 inhibitor,PRMT1 inh conf
O=C1CC(Sc2nnc(-c3ccccc3)o2)C(=O)N1c1ccccc1 (centres undefined),7,6,2,68*,3,60*
CN(C)S(=O)(=O)c1cccc(C(=O)N/N=C\c2ccc(-c3ccccn3)cc2)c1,-3,1,nt,2,nt,nt
O=[N+]([O-])c1cnc2ccccc2c1Sc1ccccc1,2,7,nt,73*,nt,71*
CC1=C(C)CS(=O)N(S(=O)(=O)c2ccc(Cl)cc2)C1 (centres undefined),5,-6,6,34*,-25,43*
COc1ccc(CN2C[C@]3(C=C(C)Cn4c(=O)n(-c5ccccc5)c(=O)n43)N(C(=O)OCc3ccccc3)C2=NC(=O)c2ccccc2)c(OC)c1,-16,4,nt,-5,nt,nt
N#CCc1c(C#N)c(N)nc(N2CCOCC2)c1C#N,-3,-2,0,38*,8,-2
CN1C2=N[C@@H](c3cccc(C(F)(F)F)c3)CC(=O)N2/C(=C\c2ccccc2)[C@H]1c1ccccc1,17,0,nt,55*,nt,47*
Cc1ccc(/C=C2/NC(=O)N(Cc3ccc(Br)cc3)C2=O)o1,16,2,0,80*,4,10
Cc1ccc2c(c1)C(CS(=O)(=O)NCc1ccccc1)NC2 (centres undefined),1,-1,nt,5,nt,nt
COc1ccccc1N1C(=O)CC(Sc2n[nH]c(-c3cccc(C)c3)n2)C1=O (centres undefined),5,3,6,88*,2,73*
Cc1ccccc1CN1CCCCC(NC(=O)c2cccc(F)c2)C1=O (centres undefined),6,-7,nt,-4,nt,nt
CC1CCN(C(=S)Nc2ccc(F)cc2)CC1,2,3,-4,-1,-1,nt
O=C1CC(NCc2ccc3c(c2)OCO3)C(=O)N1CCc1ccccc1 (centres undefined),2,-1,-10,44*,7,15
OC(c1ccccc1)(c1ccccc1)C1CCN(CCCNc2ccc(Cl)cc2Cl)CC1,16,0,nt,1,nt,nt
COc1ccc(CNC(=O)CCNS(=O)(=O)c2ccc3[nH]c(=O)oc3c2)cc1,1,0,nt,-4,nt,nt
CCCCCCCCN1CCS(=O)(=O)N(Cc2ccc(C(F)(F)F)cc2)C(C(=O)OC)C1 (centres undefined),0,-2,nt,1,nt,nt
O=C(CSc1nccn(-c2ccc(F)c(Cl)c2)c1=O)NC1CCCC1,-2,7,4,32*,-5,39*
CC(=Nc1cccc(C)c1)c1sc2ccccc2c1O,4,7,2,26*,-2,19
Cc1sc2ncnc(Sc3ccccc3C(=O)Nc3ccc(Br)cc3)c2c1C,-4,-12,-1,35*,-50,23*
Cc1cc(C)cc(NC(=O)CSc2nnc(-c3ccccc3)n2N)c1,-16,-4,9,-5,-2,nt
CN(CC#Cc1ccccc1)C(N)=NC(=O)/C=C/c1ccccc1,1,0,nt,-4,nt,nt
CCn1c2ccccc2c2cc(NC(=O)CSc3nnc(C4CC4)n3Cc3ccco3)ccc21,13,3,3,6,0,nt
c1ccc(Cn2c(SCC3CCCCC3)nnc2-c2cccnc2)cc1,-2,2,nt,46*,nt,-4
COCC#Cc1ccc(CC[C@H]2O[C@H]3CC[C@H](CO)O[C@H]3C[C@H]2n2cc(C(C)(C)O)nn2)cc1,-2,0,nt,-3,nt,nt
N#Cc1ccc2sn(-c3ccccc3)c(=O)c2c1,10,5,2,87*,0,98*
SMILES,mABHD4 FP,SIAE inh,TCR CD3 inh,PRMT1 inh,HTRA1 inhibitor,PRMT1 inh conf
CC(=O)Nc1ccc(SC[C@H](CC(C)C)N2CCN(CCc3ccccc3)CCC2=O)cc1,-3,-4,-12,40*,-5,40*
O=C(CSCc1ccco1)Nc1cc(C(F)(F)F)ccc1N1CCOCC1,-1,4,3,66*,-3,40*
CCOCCCNc1nc(=S)[nH]c2cc(OC)c(OC)cc12,12,4,8,2,0,nt
COC(=O)c1ccc(-n2c(C)cc(C(=O)CSc3cccc[n+]3[O-])c2C)cc1,4,-5,-5,4,-2,nt
O=C(O)c1ccccc1SC1CC(=O)N(c2ccccc2)C1=O (centres undefined),10,0,0,66*,-2,23*
O=C(CSc1nnc(COc2ccc(Cl)cc2)n1Cc1ccco1)Nc1ccc(OCc2ccccc2)cc1,-7,3,nt,-1,nt,nt
CCOC(=O)N1CCN(C(=O)C[C@@H]2C(=O)N(Cc3ccc(OC)cc3)C3=CCN(C(=O)OC(C)(C)C)C[C@]32C(=O)OCC)CC1,-5,-2,nt,3,nt,nt
Cc1nc(SCC(=O)c2cccc([N+](=O)[O-])c2)n[nH]1,5,-1,-9,30*,8,7
COCCn1c(C)cc(C(=O)CSc2ccc(NC(C)=O)cc2)c1C,-1,0,5,25*,-1,25*
Cc1ccc(N)c([N+](=O)[O-])c1,0,1,5,-8,-1,nt
O=C(NC1CCCCN(Cc2cccc(Cl)c2)C1=O)c1ccc(COc2ccccc2)cc1 (centres undefined),-16,-4,nt,-1,nt,nt
COc1ccc(NC(=O)CSc2nnc(-c3ccco3)c(-c3ccco3)n2)cc1OC,16,12,5,8,-4,nt
COC(=O)c1ccccc1S(=O)(=O)N(Cc1ccco1)Cc1cc2cc(OC)ccc2[nH]c1=O,6,-1,3,30*,-2,-2
COc1ccc2sc(C)[n+](C)c2c1,5,-1,-4,60*,-6,30*
CCC(=O)Nc1ncc2c(n1)CC(c1ccco1)CC2=O (centres undefined),2,5,9,41*,21,8
CCOC(=O)c1c(-c2ccc(C)o2)csc1NC(=S)NC(=O)c1ccc(F)cc1,-6,-2,7,4,-7,nt
Cc1ccc(C)c(S(=O)(=O)Nc2ccc3scnc3c2)c1,-3,0,9,35*,-3,7
COc1ccc(-c2cn(-c3ccc(C)c(C)c3)c(=S)[nH]2)cc1OC,6,3,1,31*,6,18
C[C@@H]1CCCN1c1ccc2c(c1)O[C@H]1CCN(C1)S2(=O)=O,5,9,nt,2,nt,nt
O=C(N[C@H]1C[C@@H]2O[C@@H](CO)CC[C@@H]2O[C@@H]1CCc1ccc(-c2cccnc2)cc1)c1cccc(F)c1,-8,-24,nt,-2,nt,nt
COCC(=O)N(Cc1ccccc1)c1ccccc1C(=O)Nc1cc(OC)ccc1OC,-5,-1,nt,8,nt,nt
Cc1ncoc1C(=O)Nc1ncc([N+](=O)[O-])s1,4,-16,13,39*,1,2
CC(=O)Nc1sc(N)nc1-c1ccccc1,0,3,3,-3,4,nt
CCN(CC)CCCNC(=O)c1oc(=O)c2ccccc2c1-c1ccc(C)cc1,1,-1,nt,0,nt,nt
CCOC(=O)c1c(/N=C/c2cc([N+](=O)[O-])ccc2O)sc(C)c1C,-19,-12,-29,29*,1,-2
S=C1NC2=C(CCC/C2=C\c2ccc(Cl)cc2)C(c2ccc(Cl)cc2)N1 (centres undefined),6,0,-3,27*,-18,15
